Experimental data reported in article PMC7496803 (Chemistry (Weinheim an Der Bergstrasse, Germany), 2020).

Legend:
[1] = in MeOH; cited from earlier work
PC-3 cells = assay: Phototoxicity, resazurin cell viability assay after 525 nm irradiation; assay type: cell-based
HeLa cells = assay: Phototoxicity, resazurin cell viability assay after 525 nm irradiation; assay type: cell-based
Method in brief: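 HeLa, 2×10^4 per well in DMEM (2.5 % FBS), 21 h before dosing. Turn-off or turn-on peptide photosensitizers in water/12.5 % MeCN, 4.00–0.03 μm final, triplicate, 2 h. Irradiated at 525 nm by LED array, 69.4±0.6 W m−2 for 160 s, then 18 h. Resazurin fluorescence viability; IC50 by four-parameter variable-slope log(inhibitor)–response fit; untreated and vehicle controls; ≥2 independent experiments.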

Compound	Φ Δ of the reference photosensitizers [1]	OFF/ON ratio (IC50 6OFF / IC50 6ON) (PC-3 cells)	phototoxicity variation turn-off/turn-on (IC50 6OFF / IC50 6ON) (HeLa cells)
O=C([O-])c1c(Cl)c(Cl)c(Cl)c(Cl)c1-c1c2cc(I)c(=O)c(I)c-2oc2c(I)c([O-])c(I)cc12.[Na+].[Na+] [rose bengal]	0.76	–	–
Erythrosine B	0.6	–	–
CCCCCCCCCCCCCCCC(=O)NCCCC[C@H](NC(=O)[C@H](CSCC(=O)NCc1cn(CCOc2ccc(C3=C4C(C)=C(I)C(C)=[N+]4[B-](F)(F)n4c(C)c(I)c(C)c43)cc2)nn1)NC(=O)c1ccc(-c2nnc(C)c3c2CCC(O)CCC3)cc1)C(=O)N[C@@H](CCCNC(=N)N)C(=O)N[C@@H](CCCNC(=N)N)C(=O)N[C@@H](CCCNC(=N)N)C(=O)N[C@@H](CCCNC(=N)N)C(N)=O (stereo partly shown) [6ON, [TCO:Tz]‐C(2I‐BODIPY)‐K(PA)RRRR‐CONH2]	–	3.3 fold	3.8 fold
